# Rows were chosen to be rich in hits. Some 1% of all compounds tested hit in one or more screens of this group.
# VIM-2 inhibitor: VIM-2 metallo-beta-lactamase inhibitors, primary screen, biochemical, epi-absorbance readout, Pseudomonas aeruginosa enzyme; 0.89% of 290,000 active; inhibition, % at 5.6 µM; purified VIM-2, nitrocefin hydrolysis, epi-absorbance fluorescence;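 active means inhibition above the mean of all tested compounds plus 3 SD, cutoff set per screening run, cut at about 7.5% in these data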;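 further: red hydrolysis product quenches plate fluorescence so inhibitors raise well fluorescence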
# IMP-1 inh-1: IMP-1 metallo-beta-lactamase inhibitors, primary screen, biochemical, epi-absorbance readout, Pseudomonas aeruginosa enzyme; metallo-beta-lactamase IMP-1 (Pseudomonas aeruginosa); purified IMP-1, nitrocefin hydrolysis, epi-absorbance fluorescence; inhibition, % at 5.6 µM; 0.45% of 290,000 active;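 active means inhibition above the mean plus 3 SD of all compounds in the same screening run, cut at about 4.5% in these data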
#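 System: purified IMP-1 / Input: IMP-1 dispensed at 0.2 nM / Medium: 50 mM HEPES pH 7.1, 50 µM ZnSO4, 0.05% Brij 35 / Timing: 15 min enzyme–compound preincubation, then 25 min nitrocefin reaction, 25 °C / Technique: plate fluorescence quenching by hydrolysis product, ex 480/em 530 nm / Repeats: singlicate testing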
# FID counter: compounds displacing fluorescent DNA intercalator, primary screen, artefact control for HCV NS3 helicase inhibitor project, biochemical, FID fluorescence. DNA fluorescent intercalator displacement. inhibition, % at 7.9 µM. 0.17% of 290,000 active. AID 1845, 2009; in the data active means inhibition above about 37%;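 further: higher means more ethidium bromide displaced from hairpin DNA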
# RAD54 branch: inhibitors of human RAD54 branch migration, primary screen, biochemical, fluorescence, single point | 0.14% of 360,000 active | RAD54 Holliday junction branch migration, FAM/BHQ fluorescence | AID 602329, 2012 | DNA repair and recombination protein RAD54-like (Homo sapiens), Q92698 | inhibition, % at 10.4 µM;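 active means mean normalized replicate activity at least 40 and at least half of replicates scoring 40 or more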;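 further: inhibitors cause a drop in the FAM fluorescence signal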
# PvdQ acylase: P. aeruginosa PvdQ acylase inhibitors, primary screen, biochemical, fluorescence, plate reader and imaging, single point; PvdQ acylase [Pseudomonas aeruginosa LESB58]; purified PvdQ acylase; inhibition, % at 10 µM; 0.063% of 340,000 active; in the data active means inhibition above about 30%, passing the limit was not always enough
# IMP-1 inh-2: IMP-1 metallo-beta-lactamase inhibitors, confirmation, selectivity assay for selective VIM-2 inhibitor project, biochemical, epi-absorbance readout, triplicate. inhibition, % at 5.6 µM. AID 1856, 2009. shares compounds with VIM-2 inhibitor. 1,300 tested, under 10 active. purified IMP-1, nitrocefin hydrolysis, epi-absorbance fluorescence; call rule not given here
# VIM-2 FRET ctr: VIM-2 inhibitors in FRET format, confirmation, artefact control for selective VIM-2 inhibitor project, biochemical, epi-absorbance artifact exclusion | shares compounds with VIM-2 inhibitor | purified VIM-2, CCF2 FRET substrate hydrolysis | inhibition, % at 5.6 µM | 23% of 1,300 active | AID 1857, 2009;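 active means inhibition above the mean of all tested compounds plus 3 SD, cut at about 19% in these data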
# TEM-1 inh: TEM-1 serine beta-lactamase inhibitors, counter-screen for VIM-2 inhibitor project, biochemical, epi-absorbance, HTS; shares compounds with VIM-2 inhibitor; Purified TEM-1, nitrocefin hydrolysis, epi-absorbance fluorescence; inhibition, % at 5.6 µM; 3% of 1,300 active; AID 1866, 2009;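 active means inhibition above that campaign's mean inhibition plus 3 SD, cut at about 0.46% in these data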
# Target sequence (P62593 whole entry, looked up): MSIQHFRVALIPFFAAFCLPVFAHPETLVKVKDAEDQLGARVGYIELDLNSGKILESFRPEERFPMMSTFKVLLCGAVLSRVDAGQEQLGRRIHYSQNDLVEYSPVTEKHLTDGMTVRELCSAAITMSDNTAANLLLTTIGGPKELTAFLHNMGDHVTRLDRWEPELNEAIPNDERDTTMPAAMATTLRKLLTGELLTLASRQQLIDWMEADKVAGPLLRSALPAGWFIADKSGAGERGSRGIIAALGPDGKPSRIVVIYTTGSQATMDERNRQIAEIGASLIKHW
# VIM-2 inh conf: VIM-2 metallo-beta-lactamase inhibitors, confirmation, biochemical, epi-absorbance, hits shared with IMP-1 screen | purified VIM-2, nitrocefin hydrolysis | shares compounds with VIM-2 inhibitor | 96% of 1,300 active | inhibition, % at 5.6 µM;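 active means inhibition of the VIM-2 beta-lactamase enzyme above about 11% from the earlier first-round screen, limit read from the data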
# Numbers stand for hits; n = inactive; x = no result given.
SMILES,VIM-2 inhibitor,IMP-1 inh-1,FID counter,RAD54 branch,PvdQ acylase,IMP-1 inh-2,VIM-2 FRET ctr,TEM-1 inh,VIM-2 inh conf
CCc1cc(=O)oc2c3c(cc(OCC(=O)NCc4ccco4)c12)OC(C)(C)CC3,n,n,n,n,n,x,x,x,x
O=c1cc(CN2CCN(CCO)CC2)c2cc3c(cc2o1)CCC3,17,n,n,n,n,n,n,n,33
CC=Cc1ccc2n(c1=O)C[C@@H]1[C@@H](CO)[C@H](C(=O)N3CCc4ccccc4C3)N[C@H]21 (mixture of isomers),x,x,x,n,x,x,x,x,x
CCOCCCNC(=O)c1cc2c(=O)n3cccc(C)c3nc2n1C,x,x,x,n,n,x,x,x,x
Cc1cc(OCC(=O)Nc2ccc(CN3CCOCC3)cc2)c2c(C)c(C)c(=O)oc2c1,33,n,n,n,n,n,n,n,40
CCc1nc(Nc2ccc(N3CCN(C(C)=O)CC3)cc2)c2oc3ccccc3c2n1,82,n,n,n,n,n,n,n,84
CC(=O)Nc1ccc(Nc2cc(N(C)C)c3nonc3c2[N+](=O)[O-])cc1,30,n,n,n,n,n,n,n,36
CC(C)c1cc(N2CCN(C(=O)c3ccco3)CC2)n2c(nc3ccccc32)c1C#N,15,n,n,n,n,n,n,n,32
COc1cc(/C=N/N(C)C2=NS(=O)(=O)c3ccccc32)cc(OC)c1OC,32,n,n,n,n,n,n,n,35
Cc1nc(-c2ccccn2)nc(N(C)c2ccccc2)c1Cl,21,n,n,n,n,n,n,n,34
Cc1cc(OCC(=O)NCCCN2CCOCC2)c2c(C)c(C)c(=O)oc2c1,26,n,n,n,n,n,n,n,36
S=c1[nH]nc(-c2ccccc2)n1C1C=CCCC1 (stereo not given),15,n,n,n,n,n,44,n,26
C[C@@H]1CN([C@H](C)CO)C(=O)c2cc(NC(=O)C3CCCCC3)ccc2O[C@@H]1CN(C)S(=O)(=O)c1cn(C)cn1,x,x,x,n,x,x,x,x,x
S=c1[nH]nc(-c2ccccc2)n1CC1CCCO1 (stereo not given),30,n,n,n,n,n,48,n,32
O=[N+]([O-])c1ccc(Cl)c(-c2ccc(/C=N/n3cnnc3)o2)c1,45,n,n,n,n,n,n,n,52
S=c1[nH]nc(-c2cccnc2)n1C1CCCCC1,16,n,n,x,n,n,45,n,26
CC(C)Oc1cccc(C(=O)NC(=S)Nc2ccc(N3CCN(C)CC3)cc2)c1,56,n,n,n,n,n,n,n,70
CC(=O)[C@]12O[C@]3(COC[C@H](c4ccccc4)N3C1=O)[C@@H]1C(=O)N(C)C(=O)[C@@H]12,x,x,x,n,x,x,x,x,x
CN1CCN(C(=O)CSc2nc(-c3cccs3)cc(-c3cccs3)c2C#N)CC1,45,n,n,n,n,n,n,n,70
CCn1c(=O)c2cc(C(=O)NCC(OC)OC)sc2c2ccccc21,n,n,n,n,n,x,x,x,x
O=C(COc1ccc(Br)cc1)NCCCn1ccnc1,n,n,n,n,n,x,x,x,x
C[C@H]1CN([C@@H](C)CO)C(=O)c2cc(C3=CCCC3)cnc2O[C@H]1CN(C)C(=O)CN1CCOCC1,x,x,x,n,x,x,x,x,x
Cc1nc(NCc2cccnc2)c2c3c(sc2n1)CCCC3,15,n,n,n,n,n,n,n,31
C=CCCC(=O)Nc1nc(C)c(-c2csc(Nc3cccc(OC)c3)n2)s1,n,n,n,n,n,x,x,x,x
Cc1nc(N2CCN(C(=O)c3ccco3)CC2)c2oc3ccccc3c2n1,x,x,x,n,n,x,x,x,x
SMILES,VIM-2 inhibitor,IMP-1 inh-1,FID counter,RAD54 branch,PvdQ acylase,IMP-1 inh-2,VIM-2 FRET ctr,TEM-1 inh,VIM-2 inh conf
O=C1c2sccc2-c2cccc3cccc1c23,x,x,x,n,x,x,x,x,x
CCc1nc(N2CCN(C(=O)c3ccco3)CC2)c2oc3ccccc3c2n1,33,n,n,x,n,n,n,n,41
C[C@@H]1CN([C@H](C)CO)C(=O)Cc2cc(NS(=O)(=O)c3ccc(Cl)cc3)ccc2O[C@@H]1CN(C)C(=O)Nc1cccc2ccccc12,x,x,x,n,x,x,x,x,x
Cc1cc(=O)oc2c(C)c(OCC(=O)NCCCn3ccnc3)ccc12,19,n,n,n,n,n,n,n,35
CCS(=O)(=O)Nc1ccc2c(c1)C(=O)N(C)C[C@@H](OC)[C@@H](C)CN(CCC(F)(F)F)[C@@H](C)CO2,x,x,x,n,x,x,x,x,x
O=C1c2ccccc2C(=O)c2c(Nc3ccc(CCO)cc3)ccc(O)c21,n,n,n,n,n,x,x,x,x
O=C(NCC[C@H]1CC[C@@H](NC(=O)c2ccccc2F)[C@@H](CO)O1)c1cnccn1,x,x,x,n,x,x,x,x,x
O=C1Nc2ccccc2SC1=Cc1ccccc1,x,x,x,n,x,x,x,x,x
O=C(NC(=S)Nc1ccccc1N1CCCC1)c1cccc(F)c1,13,n,n,x,n,n,19,n,n
CO[C@H]1CN(C)C(=O)c2cc(NC(=O)c3cc(C)on3)ccc2OC[C@@H](C)N(C(=O)C2CC2)C[C@@H]1C,x,x,x,n,x,x,x,x,x
Cc1nc(C)c(-c2csc(Nc3cccnc3)n2)s1,30,n,n,n,n,n,n,n,45
c1cncc(-c2nc(NCCCn3ccnc3)c3ccccc3n2)c1,32,n,n,x,n,n,n,n,49
Cc1cc(C)n(-c2nc(SCC(=O)O)c3c4c(sc3n2)COC(C)(C)C4)n1,15,n,n,x,n,n,39,n,23
Cc1c2c(n3c(nc4ccccc43)c1C#N)N(CCCN(C)C)CC2,32,n,n,x,n,n,n,n,48
Cc1nc(-c2ccccn2)nc(N2CCOCC2)c1Cl,18,n,n,n,n,n,n,n,30
CN1CCN(C(=O)CCCN2C(=O)/C(=C/c3ccccc3)SC2=S)CC1,16,n,n,n,n,n,n,n,25
O=S(=O)(c1ccc(Cl)c(NC(=S)N/N=C/c2ccc(O)cc2)c1)N1CCOCC1,n,n,n,x,n,x,x,x,x
Cc1ccc(S(=O)(=O)N(C)C[C@H]2OCCCC[C@@H](C)Oc3ccc(NS(=O)(=O)c4cn(C)cn4)cc3C(=O)N([C@@H](C)CO)C[C@H]2C)cc1,x,x,x,n,x,x,x,x,x
C[C@@H]1CCCCO[C@H](CN(C)S(=O)(=O)c2ccccc2)[C@H](C)CN([C@H](C)CO)C(=O)c2cc(NC(=O)Nc3cccc4ccccc34)ccc2O1,x,x,x,n,x,x,x,x,x
